According to PubChem BioAssay:
Calls of active or inactive are those of the source.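 The calls were made as follows, unless noted: active = viability at or under a set limit in both replicates, limit being median viability minus 3 SD (cut at about 48% in these data, passing the limit was not always enough); inconclusive = at or under the limit in just one replicate; inactive = at or above the limit in both replicates.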

What was measured:
[1] = Her2 expression decrease, cell viability multiplex – SKBR3 breast tumor cells, AlphaScreen, ATP viability, primary screen (AID 461;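 active = Her2 level under about 52% in both replicate screens, with viability over 70% of control, limit read from the data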;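 as to Her2 level: lower value means less Her2 protein in the cells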;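 as to viability: percent of carrier control wells set as 100% viability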); settings: SKBR3 Her2 protein level, 18-24 h, measured here: SKBR3 viability, ATP luminescence, at 10 µM
[2] = biological target: Receptor tyrosine-protein kinase erbB-2 (Homo sapiens) (UniProt P04626); experiment: as above; settings: 18-24 h, at 10 µM, stronger effect = lower value
Chain of Receptor tyrosine-protein kinase erbB-2 (Homo sapiens) (P04626 whole entry, looked up): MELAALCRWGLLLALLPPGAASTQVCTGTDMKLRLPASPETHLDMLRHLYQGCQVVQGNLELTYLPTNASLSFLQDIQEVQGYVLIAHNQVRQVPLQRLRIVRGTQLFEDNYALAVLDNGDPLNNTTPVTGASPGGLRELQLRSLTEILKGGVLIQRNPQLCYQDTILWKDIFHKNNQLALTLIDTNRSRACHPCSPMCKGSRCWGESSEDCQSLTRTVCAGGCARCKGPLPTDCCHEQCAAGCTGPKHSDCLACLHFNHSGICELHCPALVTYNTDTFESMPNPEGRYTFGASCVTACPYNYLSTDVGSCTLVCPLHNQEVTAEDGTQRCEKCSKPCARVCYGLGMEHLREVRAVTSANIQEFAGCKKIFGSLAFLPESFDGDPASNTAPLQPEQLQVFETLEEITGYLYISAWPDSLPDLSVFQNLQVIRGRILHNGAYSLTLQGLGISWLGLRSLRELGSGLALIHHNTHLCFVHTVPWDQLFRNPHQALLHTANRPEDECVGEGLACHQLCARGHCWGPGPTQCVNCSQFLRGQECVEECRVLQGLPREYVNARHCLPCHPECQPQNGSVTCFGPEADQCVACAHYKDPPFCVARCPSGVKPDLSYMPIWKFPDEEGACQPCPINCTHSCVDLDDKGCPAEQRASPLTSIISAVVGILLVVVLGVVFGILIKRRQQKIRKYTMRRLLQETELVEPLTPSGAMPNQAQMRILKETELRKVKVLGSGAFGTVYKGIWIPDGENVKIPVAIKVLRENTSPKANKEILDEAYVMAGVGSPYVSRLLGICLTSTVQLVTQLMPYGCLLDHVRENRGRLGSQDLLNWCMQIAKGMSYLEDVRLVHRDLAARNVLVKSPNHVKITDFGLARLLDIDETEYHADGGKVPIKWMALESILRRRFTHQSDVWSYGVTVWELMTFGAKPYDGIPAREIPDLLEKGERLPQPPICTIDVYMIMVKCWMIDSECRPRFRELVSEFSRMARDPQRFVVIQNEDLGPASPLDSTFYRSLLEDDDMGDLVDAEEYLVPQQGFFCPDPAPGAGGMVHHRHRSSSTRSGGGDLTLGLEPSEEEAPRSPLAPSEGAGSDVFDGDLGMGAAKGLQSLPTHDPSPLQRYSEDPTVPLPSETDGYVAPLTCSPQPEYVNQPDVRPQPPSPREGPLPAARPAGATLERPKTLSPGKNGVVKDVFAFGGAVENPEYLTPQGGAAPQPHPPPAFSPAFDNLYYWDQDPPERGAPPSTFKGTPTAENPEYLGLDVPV

[3] = reduced viability of SK-BR-3 breast cancer cells – cell-based, 24 h, human, pilot screen (AID 572;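 active = viability at or below 10% of carrier control in both of two separate runs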;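 also: compound exposure lasted between 18 and 24 h rather than exactly 24 h; 100% = carrier-treated control wells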); settings: SK-BR-3 viability, CellTiter-Glo luminescence, at 10 µM, stronger effect = lower value
[4] = HUVEC growth inhibition – cell-based, human, primary screen (AID 575;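 active = viability at or below 30% in both replicate assays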;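 also: 100% = median of untreated cell wells with 0.1% DMSO on each plate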); settings: HUVEC proliferation, CellTiter-Glo luminescence, 72 h; at 10 µM; stronger effect = lower value
Method in brief: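 Test system: primary human umbilical vein endothelial cells; medium: endothelial basal medium with 2% FBS plus growth supplements; dosing: 10 µM compound only; times: 72 h treatment at 37 °C; signal: CTG luminescence; read-out: % viability relative to median vehicle-well signal on each plate; control set: vehicle and MePR control wells; plate: 384-well, collagen-coated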

[5] = H69AR cell proliferation blockers – human, duplicate replicates, primary screen (AID 580); settings: H69AR lung tumor cells viability, ATP luminescence, 72 h; at 10 µM; stronger effect = lower value;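 also: 100% = mean luminescence of untreated wells and 0% = no signal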
[6] = MRP1 drug-resistance reversers in H69AR cells – cell-based, doxorubicin co-treatment, pilot screen (AID 601;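 active = viability loss from added drug above about 55%, and viability with drug at most 40%, in both replicates, limit read from the data, passing the limit was not always enough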); settings: CellTiter-Glo, 72 h, at 10 µM; for differential viability (reversal): stronger effect = higher value
[7] = yeast transport mutant growth inhibition pilot in 384-well plates, post-Golgi transport modulator project (AID 636; in the data active = inhibition above about 31%); settings: absorbance 615 nm, about 18 h, stronger effect = higher value
[8] = growth suppression of yeast trafficking mutant, preliminary HTS, modulators of trafficking downstream of Golgi apparatus project, 1536-format plate, OD 615 nm (AID 637; in the data active = inhibition above about 30%); settings: yeast transport mutant growth, absorbance 615 nm, 18 h; stronger effect = higher value
[9] = H69AR cells + 2 uM doxorubicin, measured here: viability with 2 uM doxorubicin, stronger effect = lower value
[10] = H69AR cells, compound alone cytotoxicity

| Compound | viability [1] [%] | Her2 level [2] | viability [3] | viability [4] | viability [5] | differential viability (reversal) ([6]; H69AR cells + 2 uM doxorubicin) | viability [6, 9] [%] | viability [6, 10] [%] | inhibition [7] | inhibition [8] |
| --- | --- | --- | --- | --- | --- | --- | --- | --- | --- | --- |
| COC(=O)c1ccccc1NC(=O)Nc1cc(C)cc(C)n1 | 96 | 86% (inactive) | 96% (inactive) | 103% (inactive) | 102% (inactive) | 6.95% (inactive) | 94.8 | 102 | -1.58% (inactive) | -1.9% (inactive) |
| O=C1CCC(c2ccccc2)N1C(=O)c1cccnc1 (stereo not given) | 129 | 95.5% (inactive) | 129% (inactive) | 105% (inactive) | 98.8% (inactive) | 8.63% (inactive) | 90.2 | 98.8 | -6.58% (inactive) | -4.29% (inactive) |
| Cc1ccc(S(=O)(=O)NCCNC(=O)C2CCCNC2=O)cc1 (stereo not given) | 93.5 | 86.5% (inactive) | 93.5% (inactive) | 103% (inactive) | 105% (inactive) | 12% (inactive) | 92.9 | 105 | -4.67% (inactive) | 1.8% (inactive) |
| CCC(C(=O)Nc1ccccc1C(=O)N1CCCC1)N1C(=O)c2ccccc2C1=O (stereo not given) | 96.5 | 88% (inactive) | 96.5% (inactive) | 78.3% (inactive) | 102% (inactive) | 5.91% (inactive) | 95.8 | 102 | -3.29% (inactive) | -4.83% (inactive) |
| O=c1[nH]c2ccc(S(=O)(=O)N3CCN(C4CCCCC4)CC3)cc2[nH]c1=O | 90.5 | 104% (inactive) | 90.5% (inactive) | 91.8% (inactive) | 103% (inactive) | 9.67% (inactive) | 93.7 | 103 | 0.92% (inactive) | -12.6% (inactive) |
| CC(NC(=O)c1ccc2c(c1)OCO2)C(c1cccs1)N1CCOCC1 (stereo not given) | 97.5 | 82.5% (inactive) | 97.5% (inactive) | 106% (inactive) | 105% (inactive) | 13.5% (inactive) | 91.1 | 105 | -4.81% (inactive) | -0.95% (inactive) |
| CNc1ccc(C(O)(C(F)(F)F)C(F)(F)F)cc1C(O)(C(F)(F)F)C(F)(F)F | 98 | 73% (inactive) | 98% (inactive) | 76.8% (inactive) | 80.7% (inactive) | -3.27% (inactive) | 84 | 80.7 | -5.33% (inactive) | 5.25% (inactive) |
| CCn1c(CCNC(=O)c2cccs2)nnc1SCC(=O)c1ccc(OC)cc1 | 106 | 138% (inactive) | 106% (inactive) | 95.7% (inactive) | 97.4% (inactive) | -5.32% (inactive) | 103 | 97.4 | -1.71% (inactive) | -0.33% (inactive) |
| COc1ccc(Cl)cc1NC(=O)COc1cccc(-n2cnnn2)c1 | 110 | 80% (inactive) | 110% (inactive) | 98.5% (inactive) | 86.4% (inactive) | 4.85% (inactive) | 81.5 | 86.4 | -5.87% (inactive) | 1.61% (inactive) |
| CCOC(=O)N1CCC(N2C(=O)c3ccccc3C2Nc2cccnc2)CC1 (stereo not given) | 91.5 | 104% (inactive) | 91.5% (inactive) | 112% (inactive) | 85.7% (inactive) | 0.11% (inactive) | 85.6 | 85.7 | -2.05% (inactive) | -3% (inactive) |
| CCSc1nc2ccccc2n1CCC(=O)O | 99 | 91.5% (inactive) | 99% (inactive) | 101% (inactive) | 109% (inactive) | 15.9% (inactive) | 93.4 | 109 | -5.21% (inactive) | 1.11% (inactive) |
| COc1ccccc1CCNC(=O)C1CCCO1 (stereo not given) | 108 | 97% (inactive) | 108% (inactive) | 92.1% (inactive) | 98.9% (inactive) | 7.17% (inactive) | 91.7 | 98.9 | -6.18% (inactive) | -11.3% (inactive) |
| Cc1cccc(NC(=O)c2cnc3sccn3c2=O)n1 | 99 | 98.5% (inactive) | 99% (inactive) | 95.8% (inactive) | 100% (inactive) | 8.25% (inactive) | 92.2 | 100 | 0.13% (inactive) | 2.83% (inactive) |
| CCOC(=O)C1CCN(c2c(NC3CCCCCCC3)c(=O)c2=O)CC1 | 90 | 112% (inactive) | 90% (inactive) | 92.2% (inactive) | 79.7% (inactive) | 8.71% (inactive) | 71 | 79.7 | 0.64% (inactive) | 0.5% (inactive) |
| O=S(=O)(c1ccc(OCC(O)CN2CCN(c3ccccc3)CC2)cc1)N1CCOCC1 (stereo not given) | 100 | 90% (inactive) | 100% (inactive) | 110% (inactive) | 96.4% (inactive) | 5.24% (inactive) | 91.2 | 96.4 | -7.57% (inactive) | -3.67% (inactive) |
| COc1ccc(CNC(=O)C(c2ccco2)N(Cc2cccs2)C(=O)Cc2cccs2)cc1 (stereo not given) | 96.5 | 86.5% (inactive) | 96.5% (inactive) | 67.5% (inactive) | 72.5% (inactive) | 8.17% (inactive) | 64.3 | 72.5 | -1.95% (inactive) | -4.29% (inactive) |
| N#CC(C(=O)CCN1C(=O)C2CC=CCC2C1=O)c1nc2ccccc2[nH]1 (stereo not given) | 116 | 98% (inactive) | 116% (inactive) | 95.9% (inactive) | 91.1% (inactive) | 3.88% (inactive) | 87.2 | 91.1 | -5.07% (inactive) | 6.23% (inactive) |
| COC(=O)/C=c1/s/c(=C(/C#N)C(=O)N2CCOCC2)n(-c2ccccc2)c1=O | 116 | 80.5% (inactive) | 116% (inactive) | 98.8% (inactive) | 88.8% (inactive) | -10.8% (inactive) | 99.6 | 88.8 | -7.4% (inactive) | -3.17% (inactive) |
| CC(C)(C)c1ccc(-c2nnc(SCCC#N)n2C2CCCC2)cc1 | 73.5 | 98.5% (inactive) | 73.5% (inactive) | 65.7% (inactive) | 78.8% (inactive) | 18.4% (inactive) | 60.5 | 78.8 | -4.32% (inactive) | -4.1% (inactive) |
| O=S(=O)(c1ccc(S(=O)(=O)N(Cc2ccco2)Cc2ccccc2Cl)cc1)N1CCCC1 | 96 | 74.5% (inactive) | 96% (inactive) | 79% (inactive) | 76.6% (inactive) | 12.4% (inactive) | 64.2 | 76.6 | -5.54% (inactive) | 8.1% (inactive) |
| O=C(CN(Cc1cccs1)C(=O)CNS(=O)(=O)c1ccccc1)NCc1ccco1 | 98 | 96.5% (inactive) | 98% (inactive) | 101% (inactive) | 101% (inactive) | 12.7% (inactive) | 88 | 101 | 0.13% (inactive) | -3.33% (inactive) |
| CCc1nnc(NC(=O)c2ccc(-c3cccc(C(F)(F)F)c3)o2)s1 | 102 | 130% (inactive) | 102% (inactive) | 102% (inactive) | 91.4% (inactive) | 11.2% (inactive) | 80.2 | 91.4 | -5.6% (inactive) | -4.03% (inactive) |
| O=C(Nc1ccc(SC(F)F)cc1)c1ccc2nccnc2c1 | 91.5 | 77.5% (inactive) | 91.5% (inactive) | 67% (inactive) | 92.1% (inactive) | 2.67% (inactive) | 89.4 | 92.1 | -2.53% (inactive) | -2.54% (inactive) |
| CCCN1C(=O)c2cc(C(=O)O)ccc2C1O (stereo not given) | 113 | 100% (inactive) | 113% (inactive) | 90.1% (inactive) | 103% (inactive) | 18.7% (inactive) | 84.1 | 103 | -1.07% (inactive) | 1.48% (inactive) |
| COc1cc(NC(=O)c2ccc(COCC(F)(F)F)o2)cc(OC)c1OC | 95 | 84% (inactive) | 95% (inactive) | 92.8% (inactive) | 99.6% (inactive) | 20.1% (inactive) | 79.5 | 99.6 | -1.45% (inactive) | 2.58% (inactive) |
| COc1ccc(S(=O)(=O)NCc2ccc(C(=O)O)cc2)cc1 | 102 | 99% (inactive) | 102% (inactive) | 107% (inactive) | 95.8% (inactive) | -10.6% (inactive) | 106 | 95.8 | -3.77% (inactive) | -3.33% (inactive) |
| Cc1sc2ncnc(SCC(=O)N3CCCC3)c2c1C | 124 | 95.5% (inactive) | 124% (inactive) | 78.1% (inactive) | 93% (inactive) | 9.69% (inactive) | 83.3 | 93 | -2.08% (inactive) | 6.39% (inactive) |
| Cc1ccccc1-c1nc(CS(=O)(=O)CC(=O)N(C)C2CCCCC2)c(C)o1 | 108 | 104% (inactive) | 108% (inactive) | 90.9% (inactive) | 92.7% (inactive) | 0.46% (inactive) | 92.2 | 92.7 | 0.27% (inactive) | -5.08% (inactive) |
